Bioassay records from PubChem.
Sampled rows, rich in hits. Any-hit rate of the full collection: about 2%.
ABCB6 inh 2 – blocks the human ABCB6 transporter. 0.19% of 360,000 active. K562-ABCB6 porphyrin accumulation, flow cytometry, 1 h; stronger effect = lower value. Q9NP58. fluorescence ratio to DMSO, % at 10 µM;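 active = fluorescence ratio to DMSO below 75%, the collection mean minus 3 SD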;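 also: signal is porphyrin accumulated inside mitochondria; 100% equals median channel fluorescence of DMSO control wells; lower ratio means ABCB6 inhibition with less porphyrin fluorescence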
DAGLB inhibitor – blocks human DAGLB lipase activity; HEK293T DAGLB membrane lysate, EnzChek fluorogenic substrate; 0.059% of 340,000 active; inhibition, % at 5.17 µM; Q8NCG7; in the data active = inhibition above about 34%;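 also: 0% = enzyme with vehicle and 100% = wells lacking enzyme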
VLA-4 inh – inhibition in a human VLA-4 binding assay. P13612. VLA-4 expressing cells, ligand binding flow cytometry. inhibition, % (about 7 µM as worked out from the volumes in the protocol). 0.2% of 330,000 active. AID 2557; in the data active = inhibition above about 50%
Granule exo inh – blocks lytic granule exocytosis | TALL-104 LAMP-1 surface exposure, flow cytometry; cells stimulated with thapsigargin and PMA | inhibition, % at 10 µM | 0.66% of 360,000 active;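 active = inhibition above about 55%, limit read from the data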
MT1-MMP act inh – blocks activation of human MT1-MMP; P50281; AID 651647; 0.061% of 360,000 active; GFP/RFP ratio change, % at 20 µM; HT1080 RFP-PRO-GFP cells, GFP/RFP ratio fluorescence, overnight; percent of plate control window, DMSO zero;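 active = GFP/RFP ratio change of at least 30% with cell ATP level not reduced by more than half and red fluorescence within 50% of control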
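Assay system: RFP-PRO-GFP reporter HT1080 cells; read-out basis: GFP/RFP fluorescence ratio; benchmarks: DMSO wells and RFP-L50D-GFP cells; doses: 20 µM single dose, 1% DMSO; schedule: overnight cell settling, then overnight compound exposure, 37 °C, 5% CO2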
FGF22 binding – binders of recombinant human FGF22 by thermal shift. Q9HCT0. SYPRO orange fluorescence; percent of sucrose octasulfate shift, DMSO zero. activity (Tm shift, normalised), % at 9.99 µM. 1.5% of 340,000 active. AID 651658;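 active = mean Tm shift, scaled 0 neutral to 100 positive control, at about 1.3% or above, every replicate too, limit read from the data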
Target sequence (Q9HCT0 whole entry, looked up): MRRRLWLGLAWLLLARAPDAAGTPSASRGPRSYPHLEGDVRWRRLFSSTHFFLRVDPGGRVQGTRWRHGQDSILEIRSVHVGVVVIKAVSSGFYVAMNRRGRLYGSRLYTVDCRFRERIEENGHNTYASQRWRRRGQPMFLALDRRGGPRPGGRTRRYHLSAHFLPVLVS
* hit, by the source's call; . = not tested or not shown; ! = not active in a repeat.

SMILES | ABCB6 inh 2 | DAGLB inhibitor | VLA-4 inh | Granule exo inh | MT1-MMP act inh | FGF22 binding
COc1cccc(/C=C2\N=C(C3CCCCC3)OC2=O)c1OC | 100 | -2 | 3 | 60* | -5 | 0
CCOc1ccc(NC(C)=O)cc1[N+](=O)[O-] | 96 | -4 | 5 | -1 | 1 | 43*
COC(=O)C1=C(CS(=O)(=O)c2ccc(OC)c(OC)c2)NC(=O)NC1c1ccc(O)c(OC)c1 (centres undefined) | 97 | 3 | 23 | -4 | -3 | 0
O=C1C(=C(I)I)c2ccccc2-c2ccccc21 | 101 | -18 | . | 103* | -28 | 0
CC1CCN(c2ccccc2NC(=S)NC(=O)C(C)(C)C)CC1 | 100 | -18 | 2 | 23 | -8 | 43*
C[C@@H]1CN([C@H](C)CO)S(=O)(=O)c2ccc(/C=C/c3ccccc3)cc2O[C@H]1CN(C)Cc1ccc(C(=O)O)cc1 | . | . | . | . | . | 0
C[C@H](CO)N1C[C@H](C)[C@@H](CN(C)C(=O)Nc2cccc3ccccc23)Oc2ccc(NC(=O)Cn3cnnn3)cc2C1=O | . | . | . | . | . | 0
CS(=O)(=O)Nc1ccc2c(c1)[C@H]1C[C@H](CC(=O)NCc3cccc(F)c3)O[C@H](CO)[C@H]1O2 | . | . | . | . | . | 0
CN1C(=O)c2cc(NS(=O)(=O)c3cccc(F)c3)ccc2OC[C@H]2O[C@H](CC(=O)O)CC[C@H]21 | . | . | . | . | . | 0
COc1ccc(N=C2NC(=O)/C(=C/C=C/c3ccccc3)S2)cc1 | 98 | 1 | -6 | 2 | 0 | 0
CCOC(=O)c1csc(NC(=O)c2ccc(OCC)cc2)n1 | 94 | 0 | 0 | -2 | -31 | 43*
Cc1nc2nc(C)c(C)nc2nc1C | 99 | . | . | 16 | 0 | 43*
Cn1c(=O)oc2cc(S(=O)(=O)NCCC(=O)N3CCN(c4ccccc4F)CC3)ccc21 | 98 | 3 | 9 | 17 | 1 | 0
Cc1noc(C)c1NC(=O)N(C)C[C@@H]1Oc2ccc(NS(=O)(=O)c3cn(C)cn3)cc2C(=O)N([C@H](C)CO)C[C@H]1C | . | . | . | . | . | 0
CN(C)c1nc(Cl)nc(N(C#N)CCOc2ccccc2)n1 | 99 | -7 | 25 | 23 | -3 | 43*
Cc1cnc(C(=O)NCc2ccc(Cl)cc2Cl)cn1 | 101 | 3 | 6 | -5 | -7 | 43*
COC(=O)C[C@@H]1C[C@H]2c3cc(NC(=O)CN(C)C)ccc3O[C@H]2[C@@H](CO)O1 | . | . | . | . | . | 0
O=C(Nc1ccccc1F)c1nc[nH]c1C(=O)NCc1ccccc1 | 94 | -4 | . | -5 | 0 | 0
COCC(=O)N1C[C@@H](C)[C@@H](OC)CN(C)C(=O)c2ccc(NC(=O)c3ccc(F)cc3)cc2OC[C@H]1C | . | . | . | . | . | 0
CC(=O)N(C)C[C@@H]1Oc2ncc(C#C[C@H](C)O)cc2C(=O)N([C@@H](C)CO)C[C@@H]1C | . | . | . | . | . | 1
C/C=C/c1ccc2c(c1)O[C@@H](CN(C)C(=O)Nc1ccc(C(F)(F)F)cc1)[C@@H](C)CN([C@@H](C)CO)S2(=O)=O | . | . | . | . | . | 1.3*
CCCn1c2ccc(C)cc2c2nnc(SCCN3CCCCC3)nc21 | 97 | 1 | . | 42 | -2 | 0
CCC(=O)Nc1ccc2c(c1)C(=O)N(C)C[C@@H](OC)[C@@H](C)CN(C(=O)C1CCC1)[C@H](C)CO2 | . | . | . | . | . | 0
COc1ccc2[nH]cc(CCNC(=O)Cn3cc(C)c(=O)[nH]c3=O)c2c1 | 99 | -1 | . | 12 | 4 | 43*
COc1cc(/C=C2\COC/C(=C\c3ccc(O)c(OC)c3)C2=O)ccc1O | 100 | 0 | 4 | 64* | -16 | 1
SMILES | ABCB6 inh 2 | DAGLB inhibitor | VLA-4 inh | Granule exo inh | MT1-MMP act inh | FGF22 binding
COc1ccc2c3c([nH]c2c1)[C@H](CO)N(C(=O)NC1CCCC1)CC31CCN(C(=O)Nc2cccc(F)c2)CC1 | . | . | . | . | . | 0
Cc1ccc(CNC(=O)CNC(=O)c2c(C)nn(C)c2Cl)cc1 | 107 | -1 | 1 | -1 | 3 | .
Cc1noc(C)c1S(=O)(=O)Nc1ccc2c(c1)C(=O)N([C@@H](C)CO)C[C@@H](C)[C@H](CN(C)C(=O)NC1CCCCC1)OCCCC[C@@H](C)O2 | . | . | . | . | . | 0
O=C(CN=C1NS(=O)(=O)c2ccccc21)OCC(=O)c1cc(F)ccc1F | 95 | 1 | 40 | 1 | 1 | 43*
CC(=O)Nc1cccc(NC(=O)Nc2cccc(F)c2)c1 | 101 | 3 | 1 | -2 | 4 | 45*
COc1ccc(N=C2NC(=O)/C(=C\C=C\c3ccccc3)S2)cc1 | 99 | 2 | 5 | 2 | -1 | 44*
CCOC(=O)c1cc(C)sc1NC(=O)C(c1ccccc1)c1ccccc1 | 114 | -13 | 8 | -14 | -8 | 0
O=C(CSc1nnc(NC2CC2)s1)NN1C(=O)NC2(CCCCC2)C1=O | 96 | 1 | -5 | -2 | 1 | 1
CN(Cc1ccccc1)C(=O)CCN1C(=O)c2cccc([N+](=O)[O-])c2C1=O | 98 | -1 | . | -3 | -1 | 43*
CCc1ccc(OCC(=O)NN2Cc3ccccc3C2=N)cc1 | 94 | 1 | 10 | -2 | -4 | 43*
CNC[C@H]1Oc2c(NC(=O)c3ccc(-c4nccs4)cc3)cccc2C(=O)N([C@H](C)CO)C[C@H]1C | . | . | . | . | . | 0
COc1cc(OC)cc(C(=O)NCc2cc(C)nc3ccccc23)c1 | 99 | 1 | 4 | 3 | 8 | 44*
CCCOC(=O)c1ccc(NC(=O)c2ccccc2[N+](=O)[O-])cc1 | 93 | 0 | 9 | 0 | 2 | 43*
CCn1c(-c2cccs2)nc2ccccc21 | 96 | 0 | 13 | -2 | 0 | .
CC1CC(C)(C)NC(=S)O1 (centres undefined) | 97 | -4 | 14 | -8 | 2 | 43*!
COc1ccc(S(=O)(=O)N(C)C[C@@H]2OCCCC[C@H](C)Oc3ccc(NS(=O)(=O)c4c(C)noc4C)cc3C(=O)N([C@H](C)CO)C[C@@H]2C)cc1 | . | . | . | . | . | -1
COc1cccc(Cn2c(=O)sc3ccccc3c2=O)c1 | 101 | -4 | 8 | -1 | 1 | 43*
Cc1ccc(NC(=O)C2CCCN(S(=O)(=O)c3cccnc3)C2)c(C)c1 (centres undefined) | 93 | 3 | 17 | -2 | -1 | 44*
CO[C@H](CN(C)S(=O)(=O)c1cccc(Cl)c1)[C@H](C)CN([C@@H](C)CO)S(=O)(=O)c1ccc(Cl)cc1 | . | . | . | . | . | 0
O=C(NCCc1ccc(O)c(Br)c1)c1ccc(Br)o1 | 123 | . | . | -6 | 1 | 1.7*
C[C@@H]1CN([C@@H](C)CO)C(=O)c2cc(NC(=O)c3ccncc3)ccc2O[C@@H](C)CCCCO[C@@H]1CN(C)S(C)(=O)=O | . | . | . | . | . | 0
CCN(CC)C(=O)COc1ccc2oc(-c3ccco3)cc(=O)c2c1 | 106 | -1 | -14 | 7 | 1 | 44*
